Source: ChEMBL document CHEMBL1158415, “Synthesis, antimicrobial activity and QSAR studies of new 2,3-disubstituted-3,3a,4,5,6,7-hexahydro-2H-indazoles” (Bioorg Med Chem Lett, 2009)

Columns and labels:
[1] = Octanol-water partition coefficient, log P of the compound; assay type: physicochemical
[2] = tested on: Aspergillus niger; assay: Antifungal activity against Aspergillus niger after 7 days by tube dilution method; assay type: functional
How it was run: (§1)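 Tube dilution in Sabouraud dextrose broth, done in duplicate. DMSO test solution (10 µg/mL) is serially diluted to give 5, 2.5, 1.25, 0.625 and 0.312 µg/mL. Each tube gets 0.1 mL of spore/microbial suspension in saline, then is incubated at 25 °C for 7 d. MIC is read visually as the lowest concentration without turbidity, refined with intermediate concentrations. Fluconazole is the reference.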

[3] = tested on: Candida albicans; assay: Antifungal activity against Candida albicans after 48 hrs by tube dilution method; assay type: functional
How it was run: as §1, with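 “5 down to” for “5, 2.5, 1.25, 0.625 and”, “yeast” for “spore/microbial”, “37” for “25”, “48 h.” for “7 d.”, “is” for “is read visually as”, “preventing” for “without”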

[4] = tested on: Staphylococcus aureus; assay: Antibacterial activity against Staphylococcus aureus after 24 hrs by tube dilution method; assay type: functional
How it was run: (§2)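 Tube dilution in double strength nutrient broth-IP, done in duplicate. Test solution in DMSO (10 µg/mL) is serially diluted twofold into medium to give 5, 2.5, 1.25, 0.625 and 0.312 µg/mL. Each tube gets 0.1 mL of microbial suspension in saline, then is incubated at 37 °C for 24 h. MIC is the lowest concentration with no visible turbidity, refined by testing intermediate concentrations. Ciprofloxacin is the reference.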

[5] = tested on: Bacillus subtilis; assay: Antibacterial activity against Bacillus subtilis after 24 hrs by tube dilution method; assay type: functional; how it was run: as §2
[6] = tested on: Escherichia coli; assay: Antibacterial activity against Escherichia coli after 24 hrs by tube dilution method; assay type: functional; how it was run: as §2
[7] = tested on: Pseudomonas aeruginosa; assay: Antibacterial activity against Pseudomonas aeruginosa after 24 hrs by tube dilution method; assay type: functional; how it was run: as §2

Row | Structure (SMILES) | logP [1] | -logMIC [2] | -logMIC [3] | -logMIC [4] | -logMIC [5] | -logMIC [6] | -logMIC [7]
1 | COc1ccc(C2C3CCCCC3=NN2S(=O)(=O)c2ccccc2)cc1 (stereo not drawn) | 4.6 | 2.57 | 2.61 | 2.57 | 2.47 | 2.57 | 2.61
2 | Clc1ccc(C2NN=C3CCCCC32)cc1 (stereo not drawn) | 4.4 | 2.27 | 2.27 | 2.07 | 2.07 | 2.19 | 2.19
3 | Cc1ccc(S(=O)(=O)N2N=C3CCCCC3C2c2ccc(Cl)cc2)cc1 (stereo not drawn) | 5.8 | 2.64 | 2.59 | 2.49 | 2.64 | 2.59 | 2.64
4 | O=S(=O)(c1ccc(Cl)cc1)N1N=C2CCCCC2C1c1ccc(F)cc1 (stereo not drawn) | 5.1 | 2.64 | 2.59 | 2.64 | 2.69 | 2.75 | 2.79
5 | Cc1ccc(S(=O)(=O)N2N=C3CCCCC3C2c2ccc(F)cc2)cc1 (stereo not drawn) | 5.4 | 2.67 | 2.57 | 2.47 | 2.62 | 2.62 | 2.67
6 | O=S(=O)(c1cccc2ccccc12)N1N=C2CCCCC2C1c1ccc(F)cc1 (stereo not drawn) | 6 | 2.66 | 2.61 | 2.61 | 2.66 | 2.71 | 2.77
7 | O=[N+]([O-])c1ccc(S(=O)(=O)N2N=C3CCCCC3C2c2ccc(Cl)cc2)cc1 (stereo not drawn) | 5.3 | 2.82 | 2.82 | 2.67 | 2.72 | 2.67 | 2.78
8 | O=S(=O)(c1ccc(Cl)cc1)N1N=C2CCCCC2C1c1ccc(Cl)cc1 (stereo not drawn) | 5.9 | 2.71 | 2.77 | 2.61 | 2.71 | 2.66 | 2.77
9 | COc1ccc(C2C3CCCCC3=NN2S(=O)(=O)c2ccc(C)cc2)cc1 (stereo not drawn) | 5.1 | 2.68 | 2.63 | 2.49 | 2.63 | 2.58 | 2.58
10 | CS(=O)(=O)N1N=C2CCCCC2C1c1ccc(F)cc1 (stereo not drawn) | 3.3 | 2.57 | 2.47 | 2.37 | 2.57 | 2.47 | 2.52
11 | CS(=O)(=O)N1N=C2CCCCC2C1c1ccc(Cl)cc1 (stereo not drawn) | 3.7 | 2.5 | 2.59 | 2.4 | 2.54 | 2.4 | 2.5
12 | COc1ccc(C2C3CCCCC3=NN2S(=O)(=O)c2ccc(Cl)cc2)cc1 (stereo not drawn) | 4.3 | 2.65 | 2.61 | 2.61 | 2.65 | 2.65 | 2.7
13 | O=S(=O)(c1cccc2ccccc12)N1N=C2CCCCC2C1c1ccc(Cl)cc1 (stereo not drawn) | 6.4 | 2.67 | 2.73 | 2.53 | 2.67 | 2.63 | 2.67
14 | COc1ccc(C2C3CCCCC3=NN2S(C)(=O)=O)cc1 (stereo not drawn) | 2.9 | 2.53 | 2.59 | 2.31 | 2.53 | 2.39 | 2.49
15 | COc1ccc(C2C3CCCCC3=NN2S(=O)(=O)c2cccc3ccccc23)cc1 (stereo not drawn) | 5.6 | 2.62 | 2.62 | 2.53 | 2.62 | 2.62 | 2.67
16 | O=[N+]([O-])c1ccc(S(=O)(=O)N2N=C3CCCCC3C2c2ccc(F)cc2)cc1 (stereo not drawn) | 4.9 | 2.76 | 2.65 | 2.7 | 2.76 | 2.76 | 2.81
17 | COc1ccc(C2NN=C3CCCCC32)cc1 (stereo not drawn) | 3.6 | 2.19 | 2.19 | 2.01 | 2.01 | 2.06 | 2.19
18 | COc1ccc(C2C3CCCCC3=NN2S(=O)(=O)c2ccc([N+](=O)[O-])cc2)cc1 (stereo not drawn) | 4.5 | 2.66 | 2.77 | 2.66 | 2.62 | 2.66 | 2.72
19 | O=S(=O)(c1ccccc1)N1N=C2CCCCC2C1c1ccc(Cl)cc1 (stereo not drawn) | 5.4 | 2.62 | 2.62 | 2.57 | 2.62 | 2.57 | 2.67
20 | Fc1ccc(C2NN=C3CCCCC32)cc1 (stereo not drawn) | 4 | 2.24 | 2.16 | 2.04 | 2.24 | 2.24 | 2.24
21 | O=S(=O)(c1ccccc1)N1N=C2CCCCC2C1c1ccc(F)cc1 (stereo not drawn) | 5 | 2.55 | 2.6 | 2.55 | 2.65 | 2.65 | 2.71
22 | O=C(O)c1cn(C2CC2)c2cc(N3CCNCC3)c(F)cc2c1=O [CIPROFLOXACIN] | – | – | – | 2.03 | 2.33 | 2.03 | 2.62
23 | OC(Cn1cncn1)(Cn1cncn1)c1ccc(F)cc1F [FLUCONAZOLE] | – | 3.16 | 3.16 | – | – | – | –
